From ChEMBL document CHEMBL1125147, “Nonsteroidal cardiotonics. 3. New 4,5-dihydro-6-(1H-indol-5-yl)pyridazin-3(2H)-ones and related compounds with positive inotropic activities” (1990)

Tests used:
[1] = test system: Rattus norvegicus; experiment: Effective dose required to produce an increase in dP/dt by 1500 mmHg/s from that of the control in the anesthetized rats.; format: functional
In short: (§1)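 Male SPF Sprague–Dawley rats (350–450 g), thiabutarbital sodium 80–100 mg/kg ip, tracheotomized. LV pressure measured by a Millar microtip catheter passed via the right carotid artery. Compounds given as jugular iv bolus (0.5 mL/kg) in increasing doses every 10 min. Readings taken 10 min post-dose as steady state. ED1.5 (dP/dt +1500 mmHg/s at LVP 50 mmHg) from log-linear regression, log means. Max = peak rise in dP/dt and the dose giving it.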

[2] = test system: Felis catus; experiment: Effective dose required to produce an increase in dP/dt by 1500 mmHg/s from that of the control in the anesthetized cats.; format: functional
In short: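 Cats of both sexes, pentobarbitone 45 mg/kg ip plus 0.1 mg/kg min infusion, pump-ventilated, open chest. Dextran 10 mL/kg iv and desacetylmetipranolol 0.3 mg/kg iv for β-blockade failure. LV pressure by Millar tip catheter via the auricle. Increasing iv bolus doses every 10 min, read at 10 min. ED1.5 (dP/dt +1500 mmHg/s at LVP 50 mmHg) by log-linear regression, log means.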

[3] = test system: Rattus norvegicus; experiment: Maximum increase in dP/dt from that of the control in the anesthetized rats at dose 10.0 mg/kg; format: functional; in short: as §1
[4] = test system: Felis catus; experiment: Maximum increase in dP/dt from that of the control in the anesthetized cats at dose 10.0 mg/kg

Compound | ED1.5 [1] [mg/kg] | further results
O=C1COC(c2ccc3[nH]c(-c4ccncc4)cc3c2)=NN1 | 0.7 | 
Oc1cnc(-c2ccc3[nH]c(-c4ccncc4)cc3c2)cn1 | 0.15 | 
O=C1CCC(c2ccc3[nH]c(-c4ccncc4)cc3c2)=NN1 | 0.04 | 
O=C1CCC(c2ccc3[nH]c(-c4ccnnc4)cc3c2)=NN1 | 0.02 | 
CCc1c(-c2ccncc2)[nH]c2ccc(C3=NNC(=O)CC3)cc12 | 1.1 | 
CC1CC(=O)NN=C1c1ccc2[nH]c(-c3ccncc3)cc2c1 (stereo not given) | 0.02 | ED1.5 [2]: 0.007 mg/kg
O=C1CCC(c2ccc3[nH]c(-c4cccnc4)cc3c2)=NN1 | 2.5 | 
O=C1CCC(c2ccc3[nH]c(-c4ccccc4O)cc3c2)=NN1 | 1.04 | 
O=C1CCC(c2ccc3[nH]c(-c4cscn4)cc3c2)=NN1 | 0.26 | 
Cc1c(-c2ccncc2)[nH]c2ccc(C3=NNC(=O)CC3)cc12 | 0.08 | 
CCOC(=O)c1cc2cc(C3=NNC(=O)CC3)ccc2[nH]1 | 1.5 | 
CC1(C)C(=O)NN=C1c1ccc2[nH]c(-c3ccncc3)cc2c1 | 0.25 | 
Cc1c(-c2ccncc2)[nH]c2ccc(C3=NNC(=O)CC3C)cc12 (stereo not given) | 0.02 | 
Cc1[nH]c(=O)c(C#N)cc1-c1ccncc1 [MILRINONE] | 0.15 | Max [3]: 3.4 mHg/s; ED1.5 [2]: 0.04 mg/kg
COc1ccc(-c2nc3cc(C4=NNC(=O)CC4C)ccc3[nH]2)cc1 (stereo not given) [PIMOBENDAN] | 1.31 | Max [4]: 2.9 mHg/s; ED1.5 [2]: 0.6 mg/kg
